From ChEMBL document CHEMBL1152825, “Pseudomonas aeruginosa may accumulate drug resistance mechanisms without losing its ability to cause bloodstream infections” (2007)
Values after ≈ are worked out from the molar mass of the structure shown.

Key:
Pseudomonas aeruginosa [1] = assay: Antibacterial activity against beta-lactams resistant Pseudomonas aeruginosa isolate expressing AmpC, MexAB-OprM pump by macrodilution technique; type: functional
Outline: (§1)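 Bloodstream P. aeruginosa isolates from patients in six French teaching hospitals (1999–2004). MICs by agar macrodilution on Mueller-Hinton agar with calibrated divalent cations. Isolates were graded susceptible, intermediate or resistant by CLSI breakpoints. Resistance was defined as a ≥fourfold MIC rise over reference strain PAO1. Resistance mechanisms were assigned by RT-PCR (PAO1-derived overexpressing mutants as controls) and gene complementation.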

Pseudomonas aeruginosa [2] = assay: Antibacterial activity against beta-lactams resistant Pseudomonas aeruginosa isolate expressing MexXY-OprM pump, TEM-2 by macrodilution technique; type: functional
Outline: (§2)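 MICs by agar macrodilution on Mueller-Hinton agar with calibrated divalent cations. Isolates were graded susceptible, intermediate or resistant by CLSI breakpoints. Resistance was defined as a ≥fourfold MIC rise over reference strain PAO1. Resistance mechanisms were assigned by RT-PCR (PAO1-derived overexpressing mutants as controls) and gene complementation.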

Pseudomonas aeruginosa [3] = assay: Antibacterial activity against fluoroquinolone-resistant Pseudomonas aeruginosa isolate with GyrA mutant by macrodilution technique
Pseudomonas aeruginosa [4] = assay: Antibacterial activity against Pseudomonas aeruginosa clinical isolates assessed as resistant rate by macrodilution technique; type: functional
Pseudomonas aeruginosa [5] = assay: Antibacterial activity against Pseudomonas aeruginosa clinical isolate by macrodilution technique; type: functional
Pseudomonas aeruginosa [6] = assay: Antibacterial activity against wild type Pseudomonas aeruginosa PAO1 by macrodilution technique; type: functional
Outline: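 Wild-type reference strain PAO1. MIC by agar macrodilution on Mueller-Hinton agar with calibrated divalent cations. It served as the baseline for defining a ≥fourfold MIC increase in clinical isolates, and as the expression reference in RT-PCR.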

Pseudomonas aeruginosa [7] = assay: Antibacterial activity against wild type Pseudomonas aeruginosa isolate by macrodilution technique; type: functional; outline: as §2
Pseudomonas aeruginosa [8] = assay: Antibacterial activity against aminoglycoside-resistant Pseudomonas aeruginosa isolate expressing MexXY-OprM pump by macrodilution technique; type: functional; outline: as §1
Pseudomonas aeruginosa [9] = assay: Antibacterial activity against MexXY-OprM pump-independent aminoglycoside-resistant Pseudomonas aeruginosa isolate by macrodilution technique; type: functional; outline: as §1
Pseudomonas aeruginosa [10] = assay: Antibacterial activity against aminoglycoside-resistant Pseudomonas aeruginosa isolate expressing MexXY-OprM pump, ANT(2'')-1 by macrodilution technique; type: functional; outline: as §1
Pseudomonas aeruginosa [11] = assay: Antibacterial activity against aminoglycoside-resistant Pseudomonas aeruginosa isolate expressing MexXY-OprM pump, AAC(6')-1 by macrodilution technique; type: functional; outline: as §1
Pseudomonas aeruginosa [12] = assay: Antibacterial activity against aminoglycoside-resistant Pseudomonas aeruginosa isolate expressing ANT(2'')-1 by macrodilution technique; type: functional; outline: as §1
Pseudomonas aeruginosa [13] = assay: Antibacterial activity against aminoglycoside-resistant Pseudomonas aeruginosa isolate expressing AAC(6')-1, ANT(2'')-1 by macrodilution technique; type: functional; outline: as §1
Pseudomonas aeruginosa [14] = assay: Antibacterial activity against aminoglycoside-resistant Pseudomonas aeruginosa isolate expressing MexXY-OprM pump, AAC(6')-1, ANT(2'')-1 by macrodilution technique; type: functional; outline: as §1
Pseudomonas aeruginosa [15] = assay: Antibacterial activity against aminoglycoside-resistant Pseudomonas aeruginosa isolate expressing MexXY-OprM pump, AAC(3')-1 by macrodilution technique; type: functional; outline: as §1
Pseudomonas aeruginosa [16] = assay: Antibacterial activity against aminoglycoside-resistant Pseudomonas aeruginosa isolate expressing MexXY-OprM pump, AAC(6')-1, AAC(3')-1 by macrodilution technique; type: functional; outline: as §1
Pseudomonas aeruginosa [17] = assay: Antibacterial activity against aminoglycoside-resistant Pseudomonas aeruginosa isolate expressing AAC(6')-1 by macrodilution technique; type: functional; outline: as §1
Pseudomonas aeruginosa [18] = assay: Antibacterial activity against Pseudomonas aeruginosa clinical isolates assessed as susceptible rate by macrodilution technique; type: functional
Pseudomonas aeruginosa [19] = assay: Antibacterial activity against beta-lactams resistant Pseudomonas aeruginosa isolate expressing MexAB-OprM pump by macrodilution technique; type: functional; outline: as §2
Pseudomonas aeruginosa [20] = assay: Antibacterial activity against beta-lactams resistant Pseudomonas aeruginosa isolate expressing MexAB-OprM pump, MexXY-OprM pump by macrodilution technique; type: functional; outline: as §2
Pseudomonas aeruginosa [21] = assay: Antibacterial activity against beta-lactams resistant Pseudomonas aeruginosa isolate expressing OXA2 by macrodilution technique; type: functional; outline: as §2
Pseudomonas aeruginosa [22] = assay: Antibacterial activity against beta-lactams resistant Pseudomonas aeruginosa isolate expressing AmpC, MexAB-OprM pump, MexXY-OprM pump by macrodilution technique; type: functional; outline: as §2
Pseudomonas aeruginosa [23] = assay: Antibacterial activity against beta-lactams resistant Pseudomonas aeruginosa isolate expressing AmpC by macrodilution technique; type: functional; outline: as §2
Pseudomonas aeruginosa [24] = assay: Antibacterial activity against beta-lactams resistant Pseudomonas aeruginosa isolate expressing MexXY-OprM pump by macrodilution technique; type: functional; outline: as §2
Pseudomonas aeruginosa [25] = assay: Antibacterial activity against beta-lactams resistant Pseudomonas aeruginosa isolate expressing AmpC, MexXY-OprM pump by macrodilution technique; type: functional; outline: as §2
Pseudomonas aeruginosa [26] = assay: Antibacterial activity against beta-lactams resistant OprD-deficient Pseudomonas aeruginosa isolate by macrodilution technique; type: functional; outline: as §2
Pseudomonas aeruginosa [27] = assay: Antibacterial activity against beta-lactams resistant Pseudomonas aeruginosa isolate expressing PSE-1, MexXY-OprM pump by macrodilution technique; type: functional; outline: as §2
Pseudomonas aeruginosa [28] = assay: Antibacterial activity against beta-lactams resistant Pseudomonas aeruginosa isolate expressing AmpC, PSE-1, MexXY-OprM pump by macrodilution technique; type: functional; outline: as §2
Pseudomonas aeruginosa [29] = assay: Antibacterial activity against beta-lactams resistant Pseudomonas aeruginosa isolate expressing PSE-1 by macrodilution technique; type: functional; outline: as §2
Pseudomonas aeruginosa [30] = assay: Antibacterial activity against beta-lactams resistant Pseudomonas aeruginosa isolate expressing AmpC, MexXY-OprM pump, TEM-2 by macrodilution technique; type: functional; outline: as §2

Row | Compound | MIC (Pseudomonas aeruginosa [1]) [mg/L] | MIC (Pseudomonas aeruginosa [2]) [mg/L] | Activity (Pseudomonas aeruginosa [4]) [%] | MIC50 (Pseudomonas aeruginosa [5]) [mg/L] | MIC90 (Pseudomonas aeruginosa [5]) [mg/L] | MIC (Pseudomonas aeruginosa [6]) [mg/L] | MIC (Pseudomonas aeruginosa [7]) [mg/L] | MIC (Pseudomonas aeruginosa [8]) [mg/L] | MIC (Pseudomonas aeruginosa [9]) [mg/L] | MIC (Pseudomonas aeruginosa [10]) [mg/L] | MIC (Pseudomonas aeruginosa [11]) [mg/L] | MIC (Pseudomonas aeruginosa [12]) [mg/L] | MIC (Pseudomonas aeruginosa [13]) [mg/L] | MIC (Pseudomonas aeruginosa [14]) [mg/L] | MIC (Pseudomonas aeruginosa [15]) [mg/L] | MIC (Pseudomonas aeruginosa [16]) [mg/L] | MIC (Pseudomonas aeruginosa [17]) [mg/L] | Activity (Pseudomonas aeruginosa [18]) [%] | MIC (Pseudomonas aeruginosa [19]) [mg/L] | MIC (Pseudomonas aeruginosa [23]) [mg/L] | further results
1 | C[C@H]1[C@H](NC(=O)/C(=N\OC(C)(C)C(=O)O)c2csc(N)n2)C(=O)N1S(=O)(=O)O [AZTREONAM] | 8 (≈ 18.4 µM) | 8 (≈ 18.4 µM) |  |  |  |  |  |  |  |  |  |  |  |  |  |  |  |  |  |  | 
2 | O=C(O)c1cn(C2CC2)c2cc(N3CCNCC3)c(F)cc2c1=O [CIPROFLOXACIN] |  |  |  |  |  |  |  |  |  |  |  |  |  |  |  |  |  |  |  |  | MIC (Pseudomonas aeruginosa [3]): 16 mg/L (≈ 48.3 µM)
3 | NC[C@H]1O[C@H](O[C@H]2[C@H](O)[C@@H](O[C@H]3O[C@H](CO)[C@@H](O)[C@H](N)[C@H]3O)[C@H](N)C[C@@H]2N)[C@H](N)C[C@@H]1O [TOBRAMYCIN] |  |  | 21.7 | 1 (≈ 2.14 µM) | > 64 | 0.5 (≈ 1.07 µM) | 1 (≈ 2.14 µM) | 2 (≈ 4.28 µM) | 2 (≈ 4.28 µM) | > 64 | > 64 | 16 (≈ 34.2 µM) | 64 (≈ 137 µM) | 64 (≈ 137 µM) | 2 (≈ 4.28 µM) | > 64 | 32 (≈ 68.4 µM) | 77.5 |  |  | 
4 | CO/N=C(\C(=O)N[C@@H]1C(=O)N2C(C(=O)[O-])=C(C[N+]3(C)CCCC3)CS[C@H]12)c1csc(N)n1 | 8 (≈ 16.6 µM) |  |  |  |  |  |  |  |  |  |  |  |  |  |  |  |  |  | 8 (≈ 16.6 µM) | 8 (≈ 16.6 µM) | MIC (Pseudomonas aeruginosa [20]): 8 mg/L (≈ 16.6 µM); MIC (Pseudomonas aeruginosa [21]): 2 mg/L (≈ 4.16 µM); MIC (Pseudomonas aeruginosa [22]): 8 mg/L (≈ 16.6 µM)
5 | CC1(C)S[C@@H]2[C@H](NC(=O)[C@H](C(=O)O)c3ccsc3)C(=O)N2[C@H]1C(=O)O [TICARCILLIN] | 128 (≈ 333 µM) | > 256 | 10.8 | 32 (≈ 83.2 µM) | 256 (≈ 666 µM) | 16 (≈ 41.6 µM) | 16 (≈ 41.6 µM) |  |  |  |  |  |  |  |  |  |  | 77.5 | 128 (≈ 333 µM) | 64 (≈ 166 µM) | MIC (Pseudomonas aeruginosa [24]): 16 mg/L (≈ 41.6 µM); MIC (Pseudomonas aeruginosa [25]): 128 mg/L (≈ 333 µM); MIC (Pseudomonas aeruginosa [26]): 16 mg/L (≈ 41.6 µM); MIC (Pseudomonas aeruginosa [27]): > 256 mg/L; MIC (Pseudomonas aeruginosa [28]): > 256 mg/L; MIC (Pseudomonas aeruginosa [29]): > 256 mg/L; MIC (Pseudomonas aeruginosa [20]): 128 mg/L (≈ 333 µM); MIC (Pseudomonas aeruginosa [30]): > 256 mg/L; MIC (Pseudomonas aeruginosa [21]): 128 mg/L (≈ 333 µM); MIC (Pseudomonas aeruginosa [22]): 128 mg/L (≈ 333 µM)
6 | CCN[C@@H]1C[C@H](N)[C@@H](O[C@H]2OC(CN)=CC[C@H]2N)[C@H](O)[C@H]1O[C@H]1OC[C@](C)(O)[C@H](NC)[C@H]1O [NETILMICIN] |  |  | 15 | 8 (≈ 16.8 µM) | 32 (≈ 67.3 µM) | 4 (≈ 8.41 µM) | 4 (≈ 8.41 µM) | 16 (≈ 33.6 µM) | 16 (≈ 33.6 µM) | 16 (≈ 33.6 µM) | > 128 | 8 (≈ 16.8 µM) | > 128 | > 128 | 16 (≈ 33.6 µM) | > 128 | > 128 | 56.7 |  |  | 
7 | C[C@@H](O)[C@H]1C(=O)N2C(C(=O)O)=C(SCCNC=N)C[C@H]12 [IMIPENEM ANHYDROUS] |  |  | 10.8 | 2 (≈ 6.68 µM) | 16 (≈ 53.4 µM) | 1 (≈ 3.34 µM) |  |  |  |  |  |  |  |  |  |  |  | 82.5 | 4 (≈ 13.4 µM) | 8 (≈ 26.7 µM) | MIC (Pseudomonas aeruginosa [24]): 8 mg/L (≈ 26.7 µM); MIC (Pseudomonas aeruginosa [25]): 16 mg/L (≈ 53.4 µM); MIC (Pseudomonas aeruginosa [26]): 8 mg/L (≈ 26.7 µM); MIC (Pseudomonas aeruginosa [27]): 64 mg/L (≈ 214 µM)
8 | GENTAMICIN |  |  | 25 | 4 | 128 | 2 | 4 | 8 | 8 | 128 | 128 | > 128 | 128 | 128 | 128 | 128 | 128 | 53.3 |  |  | 
9 | NCC[C@H](O)C(=O)N[C@@H]1C[C@H](N)[C@@H](O[C@H]2O[C@H](CN)[C@@H](O)[C@H](O)[C@H]2O)[C@H](O)[C@H]1O[C@H]1O[C@H](CO)[C@@H](O)[C@H](N)[C@H]1O [AMIKACIN] |  |  | 1.7 | 4 (≈ 6.83 µM) | 16 (≈ 27.3 µM) | 4 (≈ 6.83 µM) | 4 (≈ 6.83 µM) | 8 (≈ 13.7 µM) | 8 (≈ 13.7 µM) | 8 (≈ 13.7 µM) | 32 (≈ 54.6 µM) | 4 (≈ 6.83 µM) | 16 (≈ 27.3 µM) | 16 (≈ 27.3 µM) | 8 (≈ 13.7 µM) | 128 (≈ 219 µM) | 16 (≈ 27.3 µM) | 93.3 |  |  | 
10 | CC(C)(O/N=C(\C(=O)N[C@@H]1C(=O)N2C(C(=O)[O-])=C(C[n+]3ccccc3)CS[C@H]12)c1csc(N)n1)C(=O)O [CEFTAZIDIME] | 4 (≈ 7.32 µM) | 8 (≈ 14.6 µM) | 3.3 | 2 (≈ 3.66 µM) | 8 (≈ 14.6 µM) | 1 (≈ 1.83 µM) |  |  |  |  |  |  |  |  |  |  |  | 90 | 4 (≈ 7.32 µM) | 16 (≈ 29.3 µM) | MIC (Pseudomonas aeruginosa [24]): 2 mg/L (≈ 3.66 µM); MIC (Pseudomonas aeruginosa [25]): 8 mg/L (≈ 14.6 µM); MIC (Pseudomonas aeruginosa [26]): 2 mg/L (≈ 3.66 µM); MIC (Pseudomonas aeruginosa [27]): 2 mg/L (≈ 3.66 µM); MIC (Pseudomonas aeruginosa [28]): 8 mg/L (≈ 14.6 µM); MIC (Pseudomonas aeruginosa [29]): 2 mg/L (≈ 3.66 µM); MIC (Pseudomonas aeruginosa [20]): 2 mg/L (≈ 3.66 µM); MIC (Pseudomonas aeruginosa [30]): 32 mg/L (≈ 58.5 µM); MIC (Pseudomonas aeruginosa [21]): 2 mg/L (≈ 3.66 µM); MIC (Pseudomonas aeruginosa [22]): 16 mg/L (≈ 29.3 µM)
